Laboratory results reported in ChEMBL document CHEMBL1136852, “Isolation and structure elucidation of parnafungins C and D, isoxazolidinone-containing antifungal natural products” (2009).
≈ marks a conversion by molar mass, not a printed value.

Key:
Assay type in all cases: functional
Candida albicans [1] = assay: Antifungal activity against Candida albicans MY2323 expressing single copy of CLP1 gene
How it was run: (§1)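 Wild-type C. albicans was tested alongside two heterozygote strains, each carrying a single copy of CLP1 or YSH1, to compare mechanism of action. The read-out was MIC.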

Candida tropicalis = assay: Antifungal activity against Candida Candida tropicalis ATCC 750
How it was run: (§2)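 MIC was determined in Sabouraud dextrose medium.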

Candida parapsilosis = assay: Antifungal activity against Candida parapsilosis 22019; details: Lodderomyces parapsilosis; how it was run: as §2
Candida albicans [2] = assay: Antifungal activity against Candida albicans MY2323 expressing single copy of YSH1 gene; how it was run: as §1
Clavispora lusitaniae = assay: Antifungal activity against Candida lusitaniae ATCC 34449; how it was run: as §2
Candida albicans [3] = assay: Antifungal activity against Candida albicans MY2323; how it was run: as §1
Nakaseomyces glabratus = assay: Antifungal activity against Candida glabrata ATCC 90030; how it was run: as §2
Pichia kudriavzevii = assay: Antifungal activity against Candida krusei ATCC 6258; how it was run: as §2

MIC (Candida albicans [1])	MIC (Candida tropicalis)	MIC (Candida parapsilosis)	MIC (Candida albicans [2])	MIC (Clavispora lusitaniae)	MIC (Candida albicans [3])	MIC (Nakaseomyces glabratus)	MIC (Pichia kudriavzevii)	Structure (SMILES)
0.03 µg/mL (≈ 0.0645 µM)	2.5 µg/mL (≈ 5.37 µM)	> 10 µg/mL	0.03 µg/mL (≈ 0.0645 µM)	0.16 µg/mL (≈ 0.344 µM)	2 µg/mL (≈ 4.3 µM)	> 10 µg/mL	0.08 µg/mL (≈ 0.172 µM)	COC(=O)[C@]12Oc3cc4c(c(OC)c3C(=O)C1=C(O)CC[C@@H]2O)-c1cccc2c(=O)on(c12)C4 [PARNAFUNGIN A]
0.004 µg/mL (≈ 0.00834 µM)	0.6 µg/mL (≈ 1.25 µM)	2.5 µg/mL (≈ 5.21 µM)	0.004 µg/mL (≈ 0.00834 µM)	0.16 µg/mL (≈ 0.334 µM)	0.016 µg/mL (≈ 0.0334 µM)	5 µg/mL (≈ 10.4 µM)	0.016 µg/mL (≈ 0.0334 µM)	COC(=O)[C@]12Oc3cc4c(c(OC)c3C(=O)C1=C(O)[C@@H]1O[C@@H]1[C@@H]2O)-c1cccc2c(=O)on(c12)C4 [PARNAFUNGIN D]
